Assay results: ChEMBL document CHEMBL1140534, “Heteroaryl beta-tetralin ureas as novel antagonists of human TRPV1” (Bioorg Med Chem Lett, 2007)

Key:
[1] = target: T1, Transient receptor potential cation channel subfamily V member 1 (Homo sapiens, UniProt Q8NER1); experiment: Antagonist activity at human recombinant TRPV1 expressed in HEK293 cells assessed as inhibition of capsaicin-induced calcium by FLIPR method; format: functional, cell-based
Outline: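 Stably transfected hTRPV1/HEK293 cells grown on poly-D-lysine for 2 days, then loaded with Fluo-3/AM for 1 h. Each well receives a single compound concentration. Intracellular Ca2+ is read by FLIPR for 3 min before capsaicin is added at a final 15 nM to fully activate TRPV1. Antagonist potency is reported as IC50.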

[2] = target: T1, Transient receptor potential cation channel subfamily V member 1; experiment: Displacement of [3H]RTX from human TRPV1 expressed in HEK293 cells; format: cell-based
Outline: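 Membranes from hTRPV1/HEK293 cells, prepared in HEPES buffer pH 7.4 (20 mM HEPES, NaCl, sucrose, MgCl2, CaCl2, KCl). Incubated 60 min at 37 °C with 0.3–0.6 nM [3H]-RTX. Samples cooled on ice, alpha-acid glycoprotein added, then centrifuged and pellets counted by scintillation. Nonspecific binding defined with 200 nM unlabeled RTX. Reported as Ki.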

T1 sequence (Q8NER1 whole entry): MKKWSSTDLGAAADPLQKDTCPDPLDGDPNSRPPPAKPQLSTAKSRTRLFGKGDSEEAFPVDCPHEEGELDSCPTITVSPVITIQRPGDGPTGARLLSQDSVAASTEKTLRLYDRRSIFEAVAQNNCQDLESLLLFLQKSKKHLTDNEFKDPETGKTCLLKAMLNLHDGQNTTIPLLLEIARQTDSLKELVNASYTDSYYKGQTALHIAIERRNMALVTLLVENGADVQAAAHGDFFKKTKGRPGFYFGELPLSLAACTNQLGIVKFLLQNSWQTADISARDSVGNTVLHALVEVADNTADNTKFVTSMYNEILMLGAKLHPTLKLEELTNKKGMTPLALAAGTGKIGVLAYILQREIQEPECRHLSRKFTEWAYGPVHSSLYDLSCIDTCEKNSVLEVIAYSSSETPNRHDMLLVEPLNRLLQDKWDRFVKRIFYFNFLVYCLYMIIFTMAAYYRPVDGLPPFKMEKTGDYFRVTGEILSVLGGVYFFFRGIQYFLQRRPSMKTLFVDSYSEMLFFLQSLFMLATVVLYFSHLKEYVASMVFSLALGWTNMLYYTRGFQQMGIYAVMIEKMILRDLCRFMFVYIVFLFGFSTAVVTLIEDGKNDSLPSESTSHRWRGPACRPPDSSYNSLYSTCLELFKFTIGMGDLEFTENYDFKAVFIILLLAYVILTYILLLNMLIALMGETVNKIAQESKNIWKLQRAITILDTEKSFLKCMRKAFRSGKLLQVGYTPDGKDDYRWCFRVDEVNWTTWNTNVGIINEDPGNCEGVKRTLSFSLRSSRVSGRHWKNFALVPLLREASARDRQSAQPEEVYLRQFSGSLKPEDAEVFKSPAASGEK

SMILES	IC50 [1] [nM]	Ki [2] [nM]
O=C(Nc1cccc2cnccc12)NC1CCc2cc(F)ccc2C1CC1CC1 (centres undefined)	350	0.8
O=C(Nc1cccc2cnccc12)NC1CCc2cc(O)ccc2C1Cc1ccccc1 (centres undefined)	200	–
COc1ccc(CC2c3ccc(OC)cc3CCC2NC(=O)Nc2cccc3cnccc23)cc1 (centres undefined)	36	8
O=C(Nc1cccc2ccc(O)cc12)NC1CCc2cc(F)ccc2C1Cc1ccc(C(F)(F)F)cc1 (centres undefined)	360	22
COc1ccc(C(C)CNC(=O)Nc2cccc3cnccc23)cc1 (centres undefined)	680	1290
O=C(Nc1cccc2cnccc12)NC1CCc2ccccc2C1Cc1ccccc1 (centres undefined)	20	4
COc1ccc2c(c1)CCC(NC(=O)Nc1cccc3cnccc13)C2Cc1ccccc1 (centres undefined)	25	3
COc1ccc(C(CNC(=O)Nc2cccc3cnccc23)Cc2cccnc2)cc1 (centres undefined)	184	578
COc1ccc(C(CNC(=O)Nc2cccc3cnccc23)Cc2ccccc2)cc1 (centres undefined)	14	6
O=C(NCC(Cc1ccccc1)c1ccc(F)cc1)Nc1cccc2cnccc12 (centres undefined)	5	8
O=C(Nc1cccc2cnccc12)NC1CCc2cc(F)ccc2C1Cc1ccccc1 (centres undefined)	12	4
O=C(Nc1cccc2cnccc12)NC1CCc2cc(Br)ccc2C1Cc1ccccc1 (centres undefined)	17	2
COc1ccc2c(c1)CCC(NC(=O)Nc1cccc3cnccc13)C2Cc1ccc(Br)cc1 (centres undefined)	22	1
O=C(Nc1cccc2cnccc12)NC1CCc2cc(F)ccc2C1Cc1ccc(C(F)(F)F)cc1 (centres undefined)	10	1
O=C(Nc1cccc2cnccc12)NC1CCc2cc(Cl)ccc2C1Cc1ccccc1 (centres undefined)	63	11
O=C(Nc1cccc2cnccc12)NC1CCc2ccc(Cl)cc2C1Cc1ccccc1 (centres undefined)	86	5
O=C(NCC(Cc1cccc(C(F)(F)F)c1)c1ccc(F)cc1)Nc1cccc2cnccc12 (centres undefined)	19	20
O=C(Nc1cccc2cnccc12)NC1CCc2cc(F)ccc2C1Cc1cccs1 (centres undefined)	140	4
C=CCC1c2ccc(F)cc2CCC1NC(=O)Nc1cccc2cnccc12 (centres undefined)	100	2
COc1ccc2c(c1)CCC(NC(=O)Nc1cccc3ccc(O)cc13)C2Cc1ccccc1 (centres undefined)	60	10
COc1cc2c(cc1OC)C(Cc1ccccc1)C(NC(=O)Nc1cccc3cnccc13)CC2 (centres undefined)	230	20
O=C(NCC(Cc1ccccc1)c1ccc(C(F)(F)F)cc1)Nc1cccc2cnccc12 (centres undefined)	–	4
COc1ccc2c(c1)CCC(NC(=O)Nc1cccc3cnccc13)C2Cc1ccc(C#N)cc1 (centres undefined)	21	17
COc1ccc2c(c1)CCC(NC(=O)Nc1cccc3cnccc13)C2Cc1cccnc1 (centres undefined)	> 1000	–
N#CCC1c2ccc(Cl)cc2CCC1NC(=O)Nc1cccc2cnccc12 (centres undefined)	> 1000	–
O=C(Nc1cccc2cnccc12)NC1CCc2c(Cl)cccc2C1Cc1ccccc1 (centres undefined)	16	2
COc1ccc2c(c1)CCC(NC(=O)Nc1cccc3cnccc13)C2Cc1cccc(Cl)c1 (centres undefined)	13	2
O=C(Nc1cccc2cnccc12)NC1CCc2cc(F)ccc2C1Cc1ccoc1 (centres undefined)	83	16
COc1ccc2c(c1)CCC(NC(=O)Nc1cccc3cnccc13)C2Cc1ccc(C(F)(F)F)cc1 (centres undefined)	2	2
